ChEMBL document CHEMBL1153722, “Design, synthesis, and characterization of peptide-based rab geranylgeranyl transferase inhibitors” (J Med Chem, 2009)
Peptide text beside a SMILES is read from it. * marks the point of attachment. Hydrocinnamoyl = O=C(CCc1ccccc1)*; Palmitoyl = CCCCCCCCCCCCCCCC(=O)*; Undecanoyl = CCCCCCCCCCC(=O)*; Cbz = O=C(OCc1ccccc1)*; NHBn = c1ccc(CN*)cc1; NHPh = c1ccc(N*)cc1; NHNH2 = NN*; NHOH = ON*

Organism: Rattus norvegicus
Assay: Inhibition of rat recombinant Rab geranylgeranyltransferase at 100 uM in presence of canine Rab7 and rat REP1 NBD-FPP based continuous fluorimetric assay
Outline: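 Continuous fluorometric assay in 96/384-well format: 3 μM Rab7, 3 μM REP1, 9 μM NBD-FPP and 400 nM RabGGTase, with or without inhibitor. […] IC50 was calculated from three independent measurements.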

| SMILES | inhibition |
| --- | --- |
| CCCCCCCCCCC(=O)N[C@@H](Cc1c[nH]cn1)C(=O)N[C@@H](Cc1c[nH]cn1)C(=O)N[C@@H](Cc1ccc(O)cc1)C(=O)NCc1ccccn1 | 80% |
| O=C(CCNC(=O)[C@H](Cc1c[nH]cn1)NC(=O)OCc1ccccc1)N[C@@H](Cc1ccc(O)cc1)C(=O)Nc1nccs1 | 73% |
| NNC(=O)[C@H](CCC(N)=O)NC(=O)[C@H](Cc1ccccc1)NC(=O)[C@H](CO)NC(=O)CCc1ccccc1 (Hydrocinnamoyl-Ser-Phe-Gln-NHNH2) | 104% |
| CCCCCCCCCCCOc1ccc(C(=O)N[C@@H](Cc2ccc(O)cc2)C(=O)N[C@@H](Cc2ccc(O)cc2)C(=O)N[C@@H](Cc2ccc(O)cc2)C(=O)NC2CCCCC2)cc1 | 91% |
| O=C(N[C@@H](Cc1ccc(O)cc1)C(=O)N[C@@H](Cc1ccc(O)cc1)C(=O)N[C@@H](Cc1ccc(O)cc1)C(=O)O)c1ccc(F)cc1F | 106% |
| O=C(CNC(=O)[C@H](Cc1c[nH]cn1)NC(=O)OCc1ccccc1)N[C@@H](Cc1ccc(O)cc1)C(=O)Nc1nccs1 | 82% |
| NC(=O)CC[C@H](NC(=O)[C@H](Cc1ccccc1)NC(=O)[C@H](CO)NC(=O)CCc1ccccc1)C(=O)Nc1ccccc1 (Hydrocinnamoyl-Ser-Phe-Gln-NHPh) | 90% |
| CCCCCCCCCCCCCCCC(=O)N[C@@H](Cc1ccc(O)cc1)C(=O)N[C@@H](Cc1ccc(O)cc1)C(=O)N[C@@H](Cc1ccc(O)cc1)C(=O)O (Palmitoyl-Tyr-Tyr-Tyr-OH) | 93% |
| CCCCCCCCCCCOc1ccc(C(=O)N[C@@H](Cc2ccc(O)cc2)C(=O)N[C@@H](Cc2ccc(O)cc2)C(=O)N[C@@H](Cc2ccc(O)cc2)C(=O)Nc2ccccn2)cc1 | 72% |
| O=C(CNC(=O)c1coc(-c2ccccc2)n1)NCC(=O)N[C@@H](Cc1cn(C(c2ccccc2)(c2ccccc2)c2ccccc2)cn1)C(=O)Nc1ccc(F)cc1F | 6% |
| CCCCCCCCCCCOc1ccc(C(=O)N[C@@H](Cc2c[nH]cn2)C(=O)N[C@@H](Cc2ccc(O)cc2)C(=O)N[C@@H](Cc2ccccc2)C(=O)NC2CCCCC2)cc1 | 56% |
| CN(CCc1ccccn1)C(=O)[C@H](Cc1ccc(O)cc1)NC(=O)CNC(=O)[C@H](Cc1c[nH]cn1)NC(=O)OCc1ccccc1 | 85% |
| C[C@@H](O)[C@H](NC(=O)C(Br)C(Br)c1ccccc1)C(=O)N[C@@H](Cc1ccccc1)C(=O)N[C@@H](CCC(N)=O)C(=O)Nc1nccs1 (stereo partly drawn) | 93% |
| O=C(N[C@@H](Cc1ccc(O)cc1)C(=O)N[C@@H](Cc1ccc(O)cc1)C(=O)N[C@@H](Cc1ccc(O)cc1)C(=O)NCc1ccccc1)c1ccc(F)cc1F | 70% |
| NCCCC[C@H](NC(=O)CCc1ccccc1)C(=O)N[C@@H](Cc1c[nH]cn1)C(=O)N[C@@H](CO)C(=O)O (Hydrocinnamoyl-Lys-His-Ser-OH) | 89% |
| O=C(CCc1ccccc1)N[C@@H](CO)C(=O)NCC(=O)N[C@@H](CO)C(=O)NCc1ccccc1 (Hydrocinnamoyl-Ser-Gly-Ser-NHBn) | 90% |
| CCCCCCCCCCCCCCCC(=O)N[C@@H](Cc1ccc(O)cc1)C(=O)N[C@@H](Cc1ccc(O)cc1)C(=O)N[C@@H](Cc1ccc(O)cc1)C(=O)OC (Palmitoyl-Tyr-Tyr-Tyr-OMe) | 49% |
| CCCCCCCCCCCOc1ccc(C(=O)N[C@@H](Cc2ccc(O)cc2)C(=O)N[C@@H](Cc2ccc(O)cc2)C(=O)N[C@@H](Cc2ccc(O)cc2)C(=O)NCC(O)CO)cc1 (stereo partly drawn) | 90% |
| CC(=O)Nc1cc(C(=O)N2CCC[C@H]2C(=O)N[C@@H](C(=O)N[C@@H](CCC(=O)O)C(=O)Nc2ccc(F)c(Cl)c2)C(C)C)ccc1[N+](=O)[O-] | 109% |
| C[C@H](NC(=O)[C@@H](NC(=O)c1ccc(-c2ccccc2)cc1)[C@@H](C)O)C(=O)N[C@@H](CCC(=O)O)C(=O)O | 96% |
| COC(=O)[C@H](Cc1ccc(O)cc1)NC(=O)CCNC(=O)[C@H](Cc1c[nH]cn1)NC(=O)OCc1ccccc1 | 72% |
| CCCCCCCCCCC(=O)N[C@@H](Cc1c[nH]cn1)C(=O)N[C@@H](Cc1ccccc1)C(=O)N[C@@H](Cc1ccc(O)cc1)C(=O)NO (Undecanoyl-His-Phe-Tyr-{NHOH}) | 89% |
| CC(C)[C@H](NC(=O)c1coc(-c2ccccc2)n1)C(=O)NCC(=O)N[C@@H](Cc1c[nH]cn1)C(=O)Nc1ccc(F)cc1F | 55% |
| O=C(CCc1ccc(F)cc1)N[C@@H](Cc1ccc(O)cc1)C(=O)NCC(=O)N[C@@H](Cc1ccc(O)cc1)C(=O)Nc1ccc(F)cc1F | 89% |
| O=C(N[C@@H](CO)C1=N[C@H](C(=O)O)CO1)c1coc(-c2ccccc2)n1 | 93% |
| CCCCCCCCCCCOc1ccc(C(=O)N[C@@H](Cc2c[nH]cn2)C(=O)N[C@@H](Cc2ccc(O)cc2)C(=O)N[C@@H](Cc2ccccc2)C(=O)N(C)OC)cc1 | 65% |
| CCCCCCCCCCC(=O)N[C@@H](Cc1c[nH]cn1)C(=O)N[C@@H](Cc1c[nH]cn1)C(=O)N[C@@H](CO)C(=O)Nc1ccccn1 | 61% |
| O=C(CNC(=O)[C@H](Cc1ccc(O)cc1)NC(=O)c1coc(-c2ccccc2)n1)N[C@@H](Cc1c[nH]c2ccccc12)C(=O)O | 59% |
| C[C@@H](O)[C@H](NC(=O)C(Br)C(Br)c1ccccc1)C(=O)N[C@@H](Cc1ccccc1)C(=O)N[C@@H](CCC(N)=O)C(=O)OCCCl (stereo partly drawn) | 64% |
| NC(=O)[C@H](Cc1ccc(O)cc1)NC(=O)CNC(=O)[C@H](Cc1c[nH]cn1)NC(=O)OCc1ccccc1 (Cbz-His-Gly-Tyr-NH2) | 89% |

Further lines, results first:

| inhibition | SMILES |
| --- | --- |
| 90% | O=C(CCc1ccccc1)N[C@@H](CO)C(=O)N[C@@H](Cc1ccccc1)C(=O)N[C@@H](CO)C(=O)NC1CCCCC1 |
| 84% | O=C(/C=C/c1ccc(F)cc1)N[C@@H](CO)C(=O)N[C@@H](Cc1ccccc1)C(=O)N[C@@H](CO)C(=O)OCCCl |
| 92% | COC(=O)[C@H](CCC(N)=O)NC(=O)[C@H](Cc1ccccc1)NC(=O)[C@@H](NC(=O)/C=C/c1ccccc1)[C@@H](C)O |
| 109% | CC(C)C[C@H](NC(=O)[C@H](COC(C)(C)C)NC(=O)[C@H](Cc1ccccc1)NC(=O)CCc1ccccc1)C(=O)OCCCl |
| 89% | O=C(CNC(=O)[C@@H]1CCCN1C(=O)c1coc(-c2ccccc2)n1)N[C@@H](Cc1ccc(O)cc1)C(=O)Nc1ccc(F)cc1F |
| -2% | COC(=O)[C@H](Cc1ccccc1)NC(=O)[C@H](Cc1ccccc1)NC(=O)[C@H](CC(C)C)NC(=O)/C=C/c1ccccc1 |
| 61% | CC#CCOC(=O)[C@H](Cc1ccccc1)NC(=O)[C@H](Cc1ccccc1)NC(=O)[C@H](CC(C)C)NC(=O)/C=C/c1ccccc1 |
| 48% | CC(C)C[C@H](NC(=O)[C@H](COC(C)(C)C)NC(=O)[C@H](Cc1ccccc1)NC(=O)c1ccc(-c2ccccc2)cc1)C(N)=O |
| 26% | CC(C)C[C@H](NC(=O)[C@@H]1CCCN1C(=O)/C=C/c1ccccc1)C(=O)N[C@@H](Cc1ccccc1)C(=O)NCc1ccc(F)cc1F |
| 79% | COC(=O)[C@H](Cc1ccccc1)NC(=O)[C@H](CC(C)C)NC(=O)[C@@H]1CCCN1C(=O)/C=C/c1ccccc1 |
| 95% | CC(C)C[C@H](NC(=O)[C@H](CO)NC(=O)[C@H](Cc1ccccc1)NC(=O)/C=C/c1ccc(F)cc1)C(=O)NNc1ccccc1 |
| -4% | CC(C)C[C@H](NC(=O)/C=C/c1ccccc1)C(=O)N[C@@H](Cc1ccccc1)C(=O)N[C@@H](Cc1ccccc1)C(=O)NC1CCCCC1 |
| 98% | COC(=O)[C@H](CO)NC(=O)[C@H](Cc1ccccc1)NC(=O)[C@H](CO)NC(=O)/C=C/c1ccc(F)cc1 |
